ChEMBL document CHEMBL1130113 (J Med Chem, 1997)
Where a SMILES comes first, the peptide text is derived from it. [ ]: non-standard residue; d: D form. Aib = CC(C)(N)C(=O)O

Legend:
Mu-type opioid receptor [1] = molecular target: Mu-type opioid receptor (Rattus norvegicus, UniProt P33535); experiment: Affinity was assessed using competitive binding assay labeled with [3H]- DAGO (1.28 nM) for Opioid receptor mu 1
Method in brief: (§1)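 Rat brain synaptosomal membranes, preincubated, in duplicate tubes. Buffer 50 mM HEPES pH 7.5, 5 mM MgCl2, glycerol, protease inhibitors. Equilibrium incubation 120 min at room temperature (22-23 °C). Labeled peptide displaced by 6-14 analogue concentrations spanning a 1000-fold range. Filtered on glass fiber and washed 3× with ice-cold buffer containing 0.01% BSA. Ki from IC50 by Cheng-Prusoff.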

[2] = molecular target: Delta-type opioid receptor (Rattus norvegicus, UniProt P33533); experiment: Affinity was assessed using competitive binding assay labeled with [3H]DPDPE (6.3 nM) for Opioid receptor delta 1; method in brief: as §1
Chain of Delta-type opioid receptor (Rattus norvegicus, UniProt P33533) (P33533 whole entry): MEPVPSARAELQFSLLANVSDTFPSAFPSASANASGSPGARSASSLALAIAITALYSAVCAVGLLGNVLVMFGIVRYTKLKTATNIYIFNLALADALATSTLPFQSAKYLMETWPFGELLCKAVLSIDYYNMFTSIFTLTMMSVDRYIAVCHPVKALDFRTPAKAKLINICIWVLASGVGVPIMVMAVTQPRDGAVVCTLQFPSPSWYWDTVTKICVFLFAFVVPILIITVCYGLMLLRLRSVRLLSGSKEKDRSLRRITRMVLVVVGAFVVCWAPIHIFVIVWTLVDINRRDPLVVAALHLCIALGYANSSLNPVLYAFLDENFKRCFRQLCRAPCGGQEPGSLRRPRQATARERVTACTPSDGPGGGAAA

Mu-type opioid receptor [3] = molecular target: Mu-type opioid receptor (Cavia porcellus, UniProt P97266); experiment: Functional biological activity for mu opioid receptor was determined in vitro, on guinea pig ileum (GPI).; type: tissue-based
Chain of Mu-type opioid receptor (Cavia porcellus, UniProt P97266) (P97266 whole entry): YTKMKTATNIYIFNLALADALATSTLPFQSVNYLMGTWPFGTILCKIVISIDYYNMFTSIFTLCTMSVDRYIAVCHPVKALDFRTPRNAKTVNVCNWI
Method in brief: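 A 2-3 cm guinea pig ileum segment was held in a 20 mL organ bath with 70 µM hexamethonium bromide and 0.125 µM mepyramine maleate, gassed with 95% O2/5% CO2 at 36 °C. Transmural stimulation used 0.5 ms square-wave pulses at 0.1 Hz, at 1.5× maximal-twitch voltage (~30 V). Twitch inhibition was read from dose-response curves against dermorphin or morphine.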

[4] = IC50 ratio measured as the IC50 value of GPI to that of MVD.; type: functional
[5] = molecular target: Delta-type opioid receptor (Mus musculus, UniProt P32300); experiment: Functional biological activity for Opioid receptor delta 1 was determined in vitro, on mouse vas deferens (MVD).; type: tissue-based
Chain of Delta-type opioid receptor (Mus musculus, UniProt P32300) (P32300 whole entry): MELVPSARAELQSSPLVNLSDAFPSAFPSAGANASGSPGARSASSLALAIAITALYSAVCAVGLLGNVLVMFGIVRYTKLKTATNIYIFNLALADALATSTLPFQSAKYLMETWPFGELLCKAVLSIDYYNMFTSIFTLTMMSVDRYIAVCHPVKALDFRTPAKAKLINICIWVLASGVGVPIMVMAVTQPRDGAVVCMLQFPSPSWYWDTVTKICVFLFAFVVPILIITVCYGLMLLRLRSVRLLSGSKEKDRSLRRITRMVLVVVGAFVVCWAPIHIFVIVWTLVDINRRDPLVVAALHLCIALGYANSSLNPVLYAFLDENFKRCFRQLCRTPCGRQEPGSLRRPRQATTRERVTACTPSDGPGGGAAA

[6] = molecular target: Opioid receptors; mu & delta (Homo sapiens) (UniProt P41143+P35372); experiment: Selectivity ratio measured as the Ki ratio of mu receptor th that of delta receptor; type: protein assay
Chain of Opioid receptors; mu & delta (Homo sapiens) (P35372 whole entry, looked up): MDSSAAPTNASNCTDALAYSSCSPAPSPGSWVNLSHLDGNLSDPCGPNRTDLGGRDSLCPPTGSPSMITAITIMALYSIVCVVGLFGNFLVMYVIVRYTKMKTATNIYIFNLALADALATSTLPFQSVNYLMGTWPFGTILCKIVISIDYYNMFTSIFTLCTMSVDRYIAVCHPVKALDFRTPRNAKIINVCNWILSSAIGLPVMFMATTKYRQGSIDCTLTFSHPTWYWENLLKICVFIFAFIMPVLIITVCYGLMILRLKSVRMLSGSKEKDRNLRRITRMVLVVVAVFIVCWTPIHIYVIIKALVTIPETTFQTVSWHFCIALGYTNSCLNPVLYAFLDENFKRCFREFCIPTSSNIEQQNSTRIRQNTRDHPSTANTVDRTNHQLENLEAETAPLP
Chain of Opioid receptors; mu & delta (Homo sapiens) (P41143 whole entry, looked up): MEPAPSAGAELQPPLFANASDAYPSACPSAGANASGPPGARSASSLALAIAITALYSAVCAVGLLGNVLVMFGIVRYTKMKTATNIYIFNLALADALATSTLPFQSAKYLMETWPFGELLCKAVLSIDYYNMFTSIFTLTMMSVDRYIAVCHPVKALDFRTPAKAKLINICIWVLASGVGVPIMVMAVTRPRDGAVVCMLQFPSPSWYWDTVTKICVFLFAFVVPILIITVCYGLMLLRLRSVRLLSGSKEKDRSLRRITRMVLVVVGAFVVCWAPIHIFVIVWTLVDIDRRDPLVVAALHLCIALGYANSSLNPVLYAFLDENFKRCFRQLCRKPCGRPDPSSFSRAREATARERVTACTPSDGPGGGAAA
Method in brief: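 Ratio of Ki values for mu and delta receptors. Both were measured in rat brain synaptosomal membranes in 50 mM HEPES pH 7.5 with 5 mM MgCl2, glycerol and protease inhibitors, for 120 min at 22-23 °C. Radioligand was displaced by 6-14 concentrations over a 1000-fold range. Bound ligand was collected by glass-fiber filtration, and Ki came from IC50 by Cheng-Prusoff.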

Chain of Mu-type opioid receptor (Rattus norvegicus, UniProt P33535) (P33535 whole entry): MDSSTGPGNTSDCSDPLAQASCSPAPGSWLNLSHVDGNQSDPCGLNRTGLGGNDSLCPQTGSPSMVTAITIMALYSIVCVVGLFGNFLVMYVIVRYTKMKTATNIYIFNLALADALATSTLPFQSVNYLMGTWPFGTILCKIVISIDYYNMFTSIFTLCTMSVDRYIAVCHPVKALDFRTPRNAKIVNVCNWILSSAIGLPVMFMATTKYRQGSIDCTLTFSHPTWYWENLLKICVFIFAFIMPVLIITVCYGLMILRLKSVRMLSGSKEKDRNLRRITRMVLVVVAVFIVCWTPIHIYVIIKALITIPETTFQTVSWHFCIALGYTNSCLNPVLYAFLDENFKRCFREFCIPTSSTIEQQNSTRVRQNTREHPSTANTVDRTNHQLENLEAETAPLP

SMILES	Ki (Mu-type opioid receptor [1]) [nM]	Ki [2] [nM]	IC50 (Mu-type opioid receptor [3]) [nM]	IC50 ratio [4]	IC50 [5] [nM]	Selectivity ratio [6]
CC(C)[C@H](NC(=O)[C@H](CC(=O)O)NC(=O)C(C)(C)NC(=O)[C@@H](N)Cc1ccc(O)cc1)C(=O)N[C@H](C(=O)NCC(N)=O)C(C)C (H-Y[Aib]DVVG-NH2)	441000	2630				
CC(C)[C@H](NC(=O)[C@@H](NC(=O)C(C)(C)NC(=O)[C@H](Cc1ccccc1)NC(=O)[C@@H](C)NC(=O)[C@@H](N)Cc1ccc(O)cc1)C(C)C)C(=O)NCC(=O)O	4.48	0.11				
CC(C)[C@H](NC(=O)[C@H](CC(=O)O)NC(=O)[C@@H](C)NC(=O)[C@@H](C)NC(=O)[C@@H](N)Cc1ccc(O)cc1)C(=O)N[C@H](C(=O)NCC(N)=O)C(C)C	13600	5.72				
CC(NC(=O)[C@@H](N)Cc1ccc(O)cc1)C(=O)N[C@@H](Cc1ccccc1)C(=O)N[C@@H](CC(=O)O)C(=O)N[C@H](C(=O)N[C@H](C(=O)NCC(N)=O)C(C)C)C(C)C (single isomer, unassigned) [DELTORPHIN C]			420			
CC(C)[C@H](NC(=O)[C@@H](NC(=O)[C@@H](CC(=O)O)NC(=O)C(C)(C)NC(=O)C(C)(C)NC(=O)[C@@H](N)Cc1ccc(O)cc1)C(C)C)C(=O)NCC(N)=O				> 21		
CC(C)[C@H](NC(=O)[C@H](CC(=O)O)NC(=O)C(C)(C)NC(=O)C(C)(C)NC(=O)[C@@H](N)Cc1ccc(O)cc1)C(=O)N[C@H](C(=O)NCC(N)=O)C(C)C	15200	3.62	> 10		70	
CC(C)[C@H](NC(=O)[C@H](CC(=O)O)NC(=O)[C@H](Cc1ccccc1)NC(=O)C(C)(C)NC(=O)[C@@H](N)Cc1ccc(O)cc1)C(=O)N[C@H](C(=O)NCC(N)=O)C(C)C (H-Y[Aib]FDVVG-NH2)	1020	0.12	> 10	> 7000	1.44	
CC(C)[C@H](NC(=O)[C@H](CC(=O)O)NC(=O)C(C)(C)NC(=O)[C@@H](C)NC(=O)[C@@H](N)Cc1ccc(O)cc1)C(=O)N[C@H](C(=O)NCC(N)=O)C(C)C	4540	0.8	> 10	> 175	57.3	5680
CC(C)[C@H](NC(=O)[C@@H](NC(=O)C(C)(C)NC(=O)[C@H](Cc1ccccc1)NC(=O)[C@@H](C)NC(=O)[C@@H](N)Cc1ccc(O)cc1)C(C)C)C(=O)NCC(N)=O	0.43	0.2	4.5	13	0.36	
